For nine molecules, IC50 and Control results are on record in ChEMBL document CHEMBL1122648 (J Med Chem, 1984).

For orientation: IC50 means the midpoint of a concentration-inhibition curve.

The subject of one experiment is CCRF-CEM. The experiment can be described thus: In vitro cytotoxicity by its growth inhibitory activity against human leukemic lymphoblasts (CEM cells). The class given is functional, cell-based. In a few lines:
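Human leukemic lymphoblasts (CEM) counted after 48 h of drug exposure. Compounds dissolved in Me2SO (1 mg/mL), diluted 10-fold in Me2SO, then added to growth medium (final Me2SO 0.1%). Triplicate tubes per dose, averaged; IC50 reported.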

A further experiment has as its target T1, Dihydrofolate reductase (Bos taurus, UniProt P00376).
T1 sequence (P00376 whole entry): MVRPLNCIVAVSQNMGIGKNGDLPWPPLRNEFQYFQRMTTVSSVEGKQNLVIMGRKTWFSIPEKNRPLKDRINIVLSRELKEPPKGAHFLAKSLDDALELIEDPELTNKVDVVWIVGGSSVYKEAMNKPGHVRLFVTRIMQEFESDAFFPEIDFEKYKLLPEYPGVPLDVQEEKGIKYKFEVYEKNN
Briefly: In vitro ability to inhibit the Dihydrofolate reductase extracted from beef liver.

Experiment [1] is described as follows: Compound was evaluated for its inhibitory effect on thymidine [3H]dThd) incorporation into DNA of CEM/MTX cells in culture at conc. 10e-5. The format is functional, Homo sapiens. Details: scale not given: the % may be the effect or the level left. The method, boiled down:
(§1)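 Log-phase CEM or CEM/MTX (transport-defective) cells, 2×10^5 per tube in serum-free EBSS, exposed to 10^-7–10^-4 M compound for 1 h at 37 °C under 5% CO2. Then pulsed 0.5 h with [3H]dThd or [3H]dUrd, washed in cold EBSS and lysed in SDS with tRNA carrier. DNA precipitated with cold 0.5 N HClO4; acid-insoluble counts given as % of untreated controls.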

Experiment [2] can be described thus: Compound was evaluated for its inhibitory effect on thymidine [3H]-dThd) incorporation into DNA of CEM/MTX cells in culture at conc. 10e-6. Also on record: scale not given: the % may be the effect or the level left. The class given is functional, Homo sapiens. In a few lines: as §1
A short description of experiment [3]: Compound was evaluated for its inhibitory effect on thymidine ([3H]dThd) incorporation into DNA of CEM cells in at conc. 10e-7. The class given is functional, Homo sapiens, CCRF-CEM. Also on record: scale not given: the % may be the effect or the level left. The method, boiled down:
as §1

The nature of experiment [4]: Compound was evaluated for its inhibitory effect on thymidine ([3H]-dThd) incorporation into DNA of CEM cells in culture at conc. 10e-4. The class given is functional, Homo sapiens, CCRF-CEM. Details: scale not given: the % may be the effect or the level left. The method, boiled down:
as §1

Experiment [5] can be described thus: Compound was evaluated for its inhibitory effect on thymidine ([3H]dThd) incorporation into DNA of CEM cells in culture at conc. 10e-5. The class given is functional, Homo sapiens, CCRF-CEM. Details: scale not given: the % may be the effect or the level left. In a few lines:
as §1

Experiment [6] is described as follows: Compound was evaluated for its inhibitory effect on thymidine ([3H]dThd) incorporation into DNA of CEM cells in culture at conc. 10e-6. The class given is functional, Homo sapiens, CCRF-CEM. Also on record: scale not given: the % may be the effect or the level left. The method, boiled down:
as §1

Experiment [7] can be described thus: Compound was evaluated for its inhibitory effect on thymidine ([3H]-dThd) incorporation into DNA of CEM/MTX cells in at conc. 10e-7. The class given is functional, Homo sapiens. Details: scale not given: the % may be the effect or the level left. In a few lines: as §1
Experiment [8] can be described thus: Compound was evaluated for its inhibitory effect on thymidine ([3H]dThd) incorporation into DNA of CEM/MTX cells in culture at conc. 10e-4. Details: scale not given: the % may be the effect or the level left. The class given is functional, Homo sapiens. The method, boiled down: as §1
The nature of experiment [9]: Compound was evaluated for its inhibitory effect on deoxyuridine ([3H]dUrd ) incorporation into DNA of CEM cells in culture at conc. 10e-7. Details: scale not given: the % may be the effect or the level left. The class given is functional, Homo sapiens, CCRF-CEM. The method, boiled down: as §1
Experiment [10] is described as follows: Compound was evaluated for its inhibitory effect on deoxyuridine ([3H]dUrd ) incorporation into DNA of CEM/MTX cells in culture at conc. 10e-7. Also on record: scale not given: the % may be the effect or the level left. The format is functional, Homo sapiens. In a few lines:
as §1

Experiment [11] can be described thus: Compound was evaluated for its inhibitory effect on deoxyuridine ([3H]-dUrd) incorporation into DNA of CEM cells in at conc. 10e-6. The class given is functional, Homo sapiens, CCRF-CEM. Details: scale not given: the % may be the effect or the level left. In a few lines:
as §1

Experiment [12] can be described thus: Compound was evaluated for its inhibitory effect on deoxyuridine ([3H]dUrd) incorporation into DNA of CEM cells in culture at conc. 10e-4. The format is functional, Homo sapiens, CCRF-CEM. Details: scale not given: the % may be the effect or the level left. The method, boiled down: as §1
Experiment [13] is described as follows: Compound was evaluated for its inhibitory effect on deoxyuridine ([3H]dUrd) incorporation into DNA of CEM cells in culture at conc. 10e-5. The format is functional, Homo sapiens, CCRF-CEM. Also on record: scale not given: the % may be the effect or the level left. The method, boiled down: as §1
Experiment [14] can be described thus: Compound was evaluated for its inhibitory effect on deoxyuridine ([3H]dUrd) incorporation into DNA of CEM/MTX cells in culture at conc. 10e-4. The class given is functional, Homo sapiens. Also on record: scale not given: the % may be the effect or the level left. The method, boiled down: as §1
A short description of experiment [15]: Compound was evaluated for its inhibitory effect on deoxyuridine ([3H]dUrd) incorporation into DNA of CEM/MTX cells in culture at conc. 10e-5. Details: scale not given: the % may be the effect or the level left. The class given is functional, Homo sapiens. The method, boiled down:
as §1

A short description of experiment [16]: Compound was evaluated for its inhibitory effect on deoxyuridine ([3H]dUrd) incorporation into DNA of CEM/MTX cells in culture at conc. 10e-6. Also on record: scale not given: the % may be the effect or the level left. The format is functional, Homo sapiens. In a few lines:
as §1

Turning to `CCCCCCCCCCCCOC(=O)CCC(NC(=O)c1ccc(N(C)Cc2cnc3nc(N)nc(N)c3n2)cc1)C(=O)O` (stereo not drawn), the IC50 in the experiment with CCRF-CEM came to 370 nM; at Dihydrofolate reductase, 34 nM.
Take `CCCCCCCCOC(=O)CCC(NC(=O)c1ccc(N(C)Cc2cnc3nc(N)nc(N)c3n2)cc1)C(=O)O` (stereo not drawn): the IC50 in the experiment on CCRF-CEM amounted to 920 nM; at Dihydrofolate reductase it was 5.4 nM.
In the case of `CCCCOC(=O)C(CCC(=O)O)NC(=O)c1ccc(N(C)Cc2cnc3nc(N)nc(N)c3n2)cc1` (stereo not drawn), the values for the concentration for half-maximal inhibition (IC50) in the experiment with CCRF-CEM and against Dihydrofolate reductase were 2000 nM and 56 nM, respectively.
For `CCCCCCCCCCCCCCCCOC(=O)CCC(NC(=O)c1ccc(N(C)Cc2cnc3nc(N)nc(N)c3n2)cc1)C(=O)O` (stereo not drawn), the Control in experiment [1] is on record as 15%; in [2], 108%; in experiment [3], 92%; in [4], 17%; in [5], 25%; in experiment [6], 67%. Besides, the Control was determined as 81% in experiment [7]; 8% in experiment [8]; 117% in [9]; 95% in [10]; 64% in experiment [11]; 7% in experiment [12]. Further, the Control is 14% in experiment [13], 2% in [14], 55% in [15] and 103% in [16]. The 50% inhibitory concentration (IC50) in the experiment on CCRF-CEM worked out at 110 nM; at Dihydrofolate reductase, 37 nM.
For `CN(Cc1cnc2nc(N)nc(N)c2n1)c1ccc(C(=O)N[C@@H](CCC(=O)O)C(=O)O)cc1` [METHOTREXATE], the IC50 in the experiment on CCRF-CEM stood at 25 nM.
In the case of `CCCCOC(=O)CCC(NC(=O)c1ccc(N(C)Cc2cnc3nc(N)nc(N)c3n2)cc1)C(=O)O` (stereo not drawn), the results for the 50% inhibitory concentration (IC50) in the experiment on CCRF-CEM and against Dihydrofolate reductase were 780 nM and 5.4 nM, respectively.
In the case of `CCCCCCCCCCCCCCCCOC(=O)C(CCC(=O)O)NC(=O)c1ccc(N(C)Cc2cnc3nc(N)nc(N)c3n2)cc1` (stereo not drawn), the IC50 in the experiment on CCRF-CEM was 250 nM; against Dihydrofolate reductase, 1200 nM.
The like results for `CCCCCCCCOC(=O)C(CCC(=O)O)NC(=O)c1ccc(N(C)Cc2cnc3nc(N)nc(N)c3n2)cc1` (stereo not drawn) were, in that order, 3000 nM and 360 nM.
`CCCCCCCCCCCCOC(=O)C(CCC(=O)O)NC(=O)c1ccc(N(C)Cc2cnc3nc(N)nc(N)c3n2)cc1` (stereo not drawn): the results for the IC50 in the experiment with CCRF-CEM and on Dihydrofolate reductase were 2100 nM and 440 nM, respectively.
